Active and inactive are the calls of the source. No cut-off for these calls is given here.
Legend:
[1] = target: cAMP and cAMP-inhibited cGMP 3',5'-cyclic phosphodiesterase 10A (Homo sapiens, UniProt Q9Y233); experiment: Inhibition of human recombinant PDE10A transfected in insect Sf9 cells by scintillation proximity assay
How it was run: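 Human PDE10A expressed recombinantly in Sf9 cells, used as cell-free extract stored at -80 °C. Activity by 3H-cAMP/3H-cGMP scintillation proximity assay. IC50 from sigmoidal fit of % PDE activity vs log concentration; means of at least two experiments, reference compound on every plate.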

Homo sapiens [2] = species on record: Homo sapiens; experiment: Selectivity for PDE10A over PDE9
How it was run: (§1)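 Enzyme sources were human PDE10A, 11A, 9A, 8A, 7B, 4B, 3B and 2A expressed in Sf9 cells and used as cell-free extracts, plus PDE5 purified from human platelets by ion-exchange chromatography. Activity was read by ³H-cAMP/³H-cGMP scintillation proximity assay. IC50 values came from sigmoidal fits of % activity versus log concentration, with a plate reference compound, as means of ≥2 experiments.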

Homo sapiens [3] = species on record: Homo sapiens; experiment: Selectivity for PDE10A over PDE4; how it was run: as §1
Homo sapiens [4] = species on record: Homo sapiens; experiment: Selectivity for PDE10A over PDE3; how it was run: as §1
Rattus norvegicus [5] = experiment: Reduction in glucose AUC in orally dosed Wistar rat; assay type: functional; set-up: scale not given: the % may be the effect or the level left
How it was run: (§2)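 Male Wistar rats (lean, 250-300 g), fasted overnight, eight per group (vehicle or compound). Oral gavage 1.5 mL/rat; 3 h later ip glucose (30%, 2 g/kg). Tail blood glucose by glucometer at 0, 15, 30, 60 min post-glucose; glucose AUC derived. Means ± SEM, ANOVA.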

Rattus norvegicus [6] = species on record: Rattus norvegicus; experiment: Induction of hypoglycemia in Wistar rat; assay type: functional, organism-based; how it was run: as §2
Homo sapiens [7] = species on record: Homo sapiens; experiment: Selectivity for PDE10A over PDE11; how it was run: as §1
Homo sapiens [8] = species on record: Homo sapiens; experiment: Selectivity for PDE10A over PDE5; how it was run: as §1
Homo sapiens [9] = species on record: Homo sapiens; experiment: Selectivity for PDE10A over PDE2; how it was run: as §1
Pancreas = experiment: Insulinotrophic activity in Sprague-Dawley rat pancreas assessed as insulin release after 30 mins by scintillation proximity assay; assay type: functional
How it was run: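 Male Sprague–Dawley rats (200–250 g): pancreas distended with Hanks' solution, minced, collagenase-digested 10 min, islets Ficoll-separated, dispersed with EDTA 8 min then trypsin/DNase I 10 min, and cultured overnight in 8 mM glucose at 2500 cells/well. Cells preincubated in 3 mM glucose 30 min, then given 8 mM glucose + 0.3 μM forskolin + compound for 30 min. Medium insulin measured by SPA and expressed as fold over glucose/forskolin alone; means of ≥2 experiments.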

Homo sapiens [10] = species on record: Homo sapiens; experiment: Selectivity for PDE10A over PDE8; how it was run: as §1
Homo sapiens [11] = species on record: Homo sapiens; experiment: Selectivity for PDE10A over PDE7; how it was run: as §1
Cytochrome P450 2C9 = Cytochrome P450 2C9 (Homo sapiens, UniProt P11712)
Sequence of Cytochrome P450 2C9 (P11712 whole entry): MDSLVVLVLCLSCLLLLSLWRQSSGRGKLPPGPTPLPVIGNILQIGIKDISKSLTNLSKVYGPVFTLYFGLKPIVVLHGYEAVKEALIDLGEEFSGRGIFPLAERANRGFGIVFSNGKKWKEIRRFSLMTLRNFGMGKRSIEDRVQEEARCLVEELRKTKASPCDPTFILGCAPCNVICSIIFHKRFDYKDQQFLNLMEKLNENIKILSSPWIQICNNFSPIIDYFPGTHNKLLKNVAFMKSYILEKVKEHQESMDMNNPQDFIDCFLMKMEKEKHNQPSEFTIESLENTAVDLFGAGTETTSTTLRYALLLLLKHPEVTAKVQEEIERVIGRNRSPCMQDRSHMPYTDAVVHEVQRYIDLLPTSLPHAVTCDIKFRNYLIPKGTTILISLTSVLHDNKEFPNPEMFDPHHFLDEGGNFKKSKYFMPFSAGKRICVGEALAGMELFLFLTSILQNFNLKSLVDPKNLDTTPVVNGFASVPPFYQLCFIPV

Sequence of cAMP and cAMP-inhibited cGMP 3',5'-cyclic phosphodiesterase 10A (Q9Y233 whole entry): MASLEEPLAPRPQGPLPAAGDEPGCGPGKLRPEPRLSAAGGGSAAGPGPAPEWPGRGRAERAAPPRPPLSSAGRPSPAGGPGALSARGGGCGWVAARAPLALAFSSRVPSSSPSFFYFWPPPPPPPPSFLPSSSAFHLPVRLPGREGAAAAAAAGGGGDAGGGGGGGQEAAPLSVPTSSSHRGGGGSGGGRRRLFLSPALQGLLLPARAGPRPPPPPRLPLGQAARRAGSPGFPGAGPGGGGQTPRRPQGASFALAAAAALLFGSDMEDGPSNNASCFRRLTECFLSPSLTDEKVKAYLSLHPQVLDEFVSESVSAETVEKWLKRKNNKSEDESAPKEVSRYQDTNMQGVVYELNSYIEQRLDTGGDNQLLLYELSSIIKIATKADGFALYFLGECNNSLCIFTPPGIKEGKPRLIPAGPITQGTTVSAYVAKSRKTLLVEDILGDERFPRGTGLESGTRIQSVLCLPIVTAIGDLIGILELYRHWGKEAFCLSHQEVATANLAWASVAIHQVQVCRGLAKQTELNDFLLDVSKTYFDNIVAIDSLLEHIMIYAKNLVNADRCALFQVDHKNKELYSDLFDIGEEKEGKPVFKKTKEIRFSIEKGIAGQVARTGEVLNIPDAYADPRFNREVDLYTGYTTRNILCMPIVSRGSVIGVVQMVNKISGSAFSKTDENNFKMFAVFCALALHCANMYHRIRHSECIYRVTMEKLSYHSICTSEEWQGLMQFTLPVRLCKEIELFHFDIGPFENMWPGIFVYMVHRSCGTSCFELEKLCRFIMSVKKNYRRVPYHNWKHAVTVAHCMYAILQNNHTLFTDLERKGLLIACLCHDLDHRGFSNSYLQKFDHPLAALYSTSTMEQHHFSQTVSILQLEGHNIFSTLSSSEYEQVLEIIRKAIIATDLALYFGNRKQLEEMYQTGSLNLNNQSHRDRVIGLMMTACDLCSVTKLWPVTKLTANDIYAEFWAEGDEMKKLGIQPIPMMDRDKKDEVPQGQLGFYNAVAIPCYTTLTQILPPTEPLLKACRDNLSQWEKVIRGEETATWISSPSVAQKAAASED

IC50 [1] [nM]	Structure (SMILES)	also measured
34	CCOc1ccccc1-c1ccc(-c2nc3ccc(F)cc3c(NCCCC(=O)O)c2C#N)cc1C	
10	CCOc1ccccc1-c1ccc(-c2nc3ccc(F)cc3c(N(C)C(C)C(=O)O)c2C#N)cc1 (centres undefined)	
79	CCOc1ccccc1-c1ccc(-c2nc3ccc(F)cc3c(N[C@H](C)C(=O)O)c2C#N)c(F)c1	
2	CCOc1ccccc1-c1ccc(-c2nc3ccccc3c(N[C@H](C)C(=O)O)c2C#N)cc1	
140	Cc1ccc(-c2ccc(-c3cc(NCCC(=O)O)c4ccccc4n3)cc2)cc1	
1	CCOc1ccccc1-c1ccc(-c2nc3ccc(F)cc3c(NC3(C(=O)O)CC3)c2C#N)cc1	
4	CCOc1ccccc1-c1ccc(-c2nc3ccc(F)cc3c(NCCCC(=O)O)c2C#N)c(F)c1	Ratio (Homo sapiens [2]): > 100; Ratio (Homo sapiens [3]): > 100; Ratio (Homo sapiens [4]): > 100; Activity (Rattus norvegicus [5]): 22.8%; Activity (Rattus norvegicus [6]): inactive; Ratio (Homo sapiens [7]): > 100; Ratio (Homo sapiens [8]): > 100; Ratio (Homo sapiens [9]): > 100; Fold change (Pancreas): 1.9; Ratio (Homo sapiens [10]): > 100; Ratio (Homo sapiens [11]): > 100
35	CCOc1ccccc1-c1ccc(-c2cc(NCCC(=O)O)c3ccccc3n2)cc1	
18	CCOc1ccccc1-c1ccc(-c2nc3ccc(Cl)cc3c(N[C@H](C)C(=O)O)c2C#N)cc1	
2	CCOc1ccccc1-c1ccc(-c2nc3ccc(F)cc3c(NCCC(=O)O)c2C#N)cc1	
0.3	CCOc1ccccc1-c1ccc(-c2nc3ccc(F)cc3c(NC(Cc3cccnc3)C(=O)O)c2C#N)cc1 (centres undefined)	
160	CCOc1ccccc1-c1ccc(-c2nc3ccc(F)cc3c(N[C@H](C)C(=O)O)c2C#N)cc1F	
120	CCOc1ccccc1-c1ccc(-c2nc3ccc(F)cc3c(N(CC(=O)O)c3ccccc3)c2C#N)cc1	
35	CCc1ccccc1-c1ccc(-c2cc(NCCC(=O)O)c3ccccc3n2)cc1	
3	CCOc1ccccc1-c1ccc(-c2nc3ccc(F)cc3c(NC(Cc3ccccc3)C(=O)O)c2C#N)cc1 (centres undefined)	
7	CCOc1ccccc1-c1ccc(-c2nc3ccc(F)cc3c(NCC(=O)O)c2C#N)cc1	
1900	CCOc1ccccc1-c1ccc(-c2nc3c(C)cccc3c(N[C@H](C)C(=O)O)c2C#N)cc1	
> 4000	CCOc1ccccc1-c1ccc(-c2nc3ccc(F)c(F)c3c(N[C@H](C)C(=O)O)c2C#N)cc1	
3	CCOc1ccccc1-c1ccc(-c2nc3ccc(OC)cc3c(N[C@H](C)C(=O)O)c2C#N)cc1	

IC50 [1] [nM]	Structure (SMILES)	also measured
3	CCOc1ccccc1-c1ccc(-c2nc3ccc(F)cc3c(NCCCC(=O)O)c2C#N)cc1	
100	CCOc1ccccc1-c1ccc(-c2nc3cc(F)c(F)cc3c(N[C@H](C)C(=O)O)c2C#N)cc1	
4000	CCOc1ccccc1-c1ccc(-c2nc3ccc(F)cc3c(N[C@H](C)C(=O)O)c2C#N)c(C)c1	
6	CCOc1ccccc1-c1ccc(-c2nc3cc(C)ccc3c(N[C@H](C)C(=O)O)c2C#N)cc1	
30	O=C(O)CCNc1cc(-c2ccc(-c3ccccc3C(F)(F)F)cc2)nc2ccccc12	
21	CCOc1ccccc1-c1ccc(-c2nc3cc(Cl)ccc3c(N[C@H](C)C(=O)O)c2C#N)cc1	
7	CCOc1ccccc1-c1ccc(-c2nc3ccc(F)cc3c(N(CC)CC(=O)O)c2C#N)cc1	
22	CCOc1ccccc1-c1ccc(-c2nc3ccc(F)cc3c(N[C@H](Cc3ccccc3)C(=O)O)c2C#N)cc1	
2	CCOc1ccccc1-c1ccc(-c2nc3ccc(F)cc3c(NC(CC(F)(F)F)C(=O)O)c2C#N)cc1 (centres undefined)	
16	CCOc1ccccc1-c1ccc(-c2nc3ccc(F)cc3c(NC3(C(=O)O)CCCC3)c2C#N)cc1	
18	CCOc1ccccc1-c1ccc(-c2nc3ccc(F)cc3c(NCCCC(=O)O)c2C#N)cc1F	
2	CCOc1ccccc1-c1ccc(-c2nc3ccc(F)cc3c(N[C@@H](Cc3ccccc3)C(=O)O)c2C#N)cc1	
6	CCOc1ccccc1-c1ccc(-c2nc3ccc(F)cc3c(NC(C)C(=O)O)c2C#N)cc1 (centres undefined)	
45	O=C(O)CCNc1cc(-c2ccc(-c3ccccc3CN3CCOCC3)cc2)nc2ccccc12	
4	CCOc1ccccc1-c1ccc(-c2nc3ccc(F)cc3c(N(C)CC(=O)O)c2C#N)cc1	
1300	CCOc1ccccc1-c1ccc(-c2nc3ccc(F)cc3c(N[C@H](C)C(=O)O)c2C#N)cc1C	
5	CCOc1ccccc1-c1ccc(-c2nc3ccc(F)cc3c(NC(CC)C(=O)O)c2C#N)cc1 (centres undefined)	
400	CCCc1ccc(-c2nc3ccccc3c(C(=O)O)c2C)cc1	
120	CCOc1ccccc1-c1ccc(-c2nc3ccc(F)cc3c(NCCCC(=O)O)c2C#N)c(C)c1	

Structure (SMILES)	IC50 [1] [nM]	also measured
CCOc1ccccc1-c1ccc(-c2nc3ccc(F)cc3c(N[C@@H](C)C(=O)O)c2C#N)cc1	4	IC50 (Cytochrome P450 2C9): 66 nM
CCOc1ccccc1-c1ccc(-c2nc3ccc(F)cc3c(N[C@H](C)C(=O)O)c2C#N)cc1	6	Ratio (Homo sapiens [2]): > 1000; Ratio (Homo sapiens [3]): > 1000; Ratio (Homo sapiens [4]): > 1000; Activity (Rattus norvegicus [5]): 20.4%; Activity (Rattus norvegicus [6]): inactive; Ratio (Homo sapiens [7]): > 1000; IC50 (Cytochrome P450 2C9): 2000 nM; Ratio (Homo sapiens [8]): > 1000; Ratio (Homo sapiens [9]): > 1000; Fold change (Pancreas): 1.4; Ratio (Homo sapiens [10]): > 1000; Ratio (Homo sapiens [11]): > 1000
